Source: ChEMBL document CHEMBL1121654, “New antiarrhythmic agents. 6. Quantitative structure-activity relationships of aminoxylidides” (J Med Chem, 1981)

Tests used:
[1] = Compound was evaluated for -Log [fraction ionized x ED50 (protection)]; type: ADME
[2] = Partition coefficient (logP); type: physicochemical; details: octanol/water
In short: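 1-Octanol/water partition by titration: 10–40 mL aqueous test compound (1 mM) with 4–25 mL 1-octanol, stirred vigorously, titrated with 0.1 N NaOH; apparent pKa′ calculated, from which partition coefficient obtained.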

[3] = Dissociation constant (pKa); type: physicochemical
Mus musculus [4] = species: Mus musculus; assay: Compound was evaluated for protection against tachycardia in mice; type: functional
In short: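 Mice given test agent, then chloroform-induced tachycardia (modified Lawson method); efficacy scored as percentage of mice protected at each dose. Doses stepped ≥0.15 log unit up/down to give low, medium and high protection incidence; ED50 (mmol/kg) by Berkson logit chi-square method.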

Mus musculus [5] = species: Mus musculus; assay: Compound was evaluated for ataxia in mice; type: functional
[6] = Therapeutic index is the ratio of ED50 (ataxia) to ED50 (protection) in mice; details: mouse; read-out: TI

| p[BH+50] [1] | logP [2] | pKa [3] | SMILES | ED50 (Mus musculus [4]) [µmol/kg] | ED50 (Mus musculus [5]) [µmol/kg] | selectivity ratio [6] |
| --- | --- | --- | --- | --- | --- | --- |
| 0.16 | 0.62 | 8.75 | Cc1cccc(C)c1NC(=O)CCN | 720 | 2300 | 3.2 |
| 0.1 | 0.71 | 9.35 | Cc1cccc(C)c1NC(=O)CCCN | 800 | 3250 | 4.1 |
| 1.4 | 3.48 | 10.2 | CCN(CC)CCCCCCC(=O)Nc1c(C)cccc1C | 40 | 830 | 21 |
| 0.88 | 2.73 | 7.93 | CCN(CC)C(C)C(=O)Nc1c(C)cccc1C (configuration not stated) | 170 | 130 | 0.8 |
| 0.5 | 0.76 | 7.54 | Cc1cccc(C)c1NC(=O)C(C)N (configuration not stated) [TOCAINIDE] | 550 | 760 | 1.4 |
| 0.45 | 1.08 | 9.36 | Cc1cccc(C)c1NC(=O)CCC(C)N (configuration not stated) | 360 | 2660 | 7.4 |
| 0.94 | 1.53 | 7.33 | Cc1cccc(C)c1NC(=O)C(C)N(C)C (configuration not stated) | 250 | 200 | 0.8 |
| 0.62 | 0.84 | 8.71 | Cc1cccc(C)c1NC(=O)CC(C)N (configuration not stated) | 250 | 1640 | 6.6 |
| 0.89 | 2.95 | 10.2 | CCN(CC)CCCCCC(=O)Nc1c(C)cccc1C | 130 | 670 | 5.2 |
| 0.57 | 1.29 | 10.1 | Cc1cccc(C)c1NC(=O)CCCCCN | 270 | 2070 | 7.7 |
| 1 | 2.64 | 10.1 | CCN(CC)C(C)CCCC(=O)Nc1c(C)cccc1C (configuration not stated) | 100 | 790 | 7.9 |
| 1.31 | 2.63 | 9.03 | CCN(CC)C(C)CC(=O)Nc1c(C)cccc1C (configuration not stated) | 50 | 90 | 1.8 |
| 0.37 | 0.45 | 7.42 | Cc1cccc(C)c1NC(=O)CN [GLYCINEXYLIDIDE] | 840 | 620 | 0.7 |
| 0.88 |  |  | CCN(CC)CC(=O)Nc1c(C)cccc1C [LIDOCAINE] | 210 | 180 |  |
| 0.72 | 1.41 | 9.79 | Cc1cccc(C)c1NC(=O)CCCC(C)N (configuration not stated) | 190 | 1170 | 6.2 |
| 0.92 | 2.42 | 9.96 | CCN(CC)CCCCC(=O)Nc1c(C)cccc1C | 120 | 660 | 5.5 |
| 0.86 | 2.06 | 9.52 | CCN(CC)CCCC(=O)Nc1c(C)cccc1C | 140 | 760 | 5.4 |
| 0.9 | 2.21 | 8.83 | CCN(CC)CCC(=O)Nc1c(C)cccc1C | 130 | 210 | 1.6 |
| 0.68 | 2.66 | 9.87 | CCN(CC)C(C)CCC(=O)Nc1c(C)cccc1C (configuration not stated) | 210 | 1150 | 5.5 |
| 0.51 | 1.02 | 9.81 | Cc1cccc(C)c1NC(=O)CCCCN | 310 | 1810 | 5.8 |
